Data published in ChEMBL document CHEMBL2203189, “Synthesis and pharmacology of 1-alkyl-3-(1-naphthoyl)indoles: steric and electronic effects of 4- and 8-halogenated naphthoyl substituents” (Bioorg Med Chem, 2012).
Calls of active or inactive are those of the source.

What was measured:
Mus musculus [1] = test: Locomotor activity in iv dosed Harlan ICR mouse from 5 to 15 mins by spontaneous locomotor activity test; format: functional
Mus musculus [2] = species: Mus musculus; test: Induction of catalepsy in mouse by ring immobility test; format: functional
Mus musculus [3] = test: Antinociceptive activity in iv dosed Harlan ICR mouse assessed as latency to heat-induced tail flicking at 20 mins; format: functional
Outline: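 Male ICR mice, 18–25 g, n = 6 per dose. Multiple doses iv by tail vein in emulphor–ethanol–saline 1:1:18. Tail-flick latency at 20 min, 10 s cutoff, expressed as %MPE.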

Mus musculus [4] = test: Hypothermic activity in iv dosed Harlan ICR mouse assessed as change in rectal temperature at 30 mins; format: functional; conditions: 0.5 h
Cannabinoid receptor 1 [5] = molecular target: T1, Cannabinoid receptor 1 (Homo sapiens, UniProt P21554); test: Activation of human CB1 receptor expressed in HEK293 cells assessed as [35S]GTPgamma binding after 90 mins by liquid scintillation spectrophotometry; format: functional, cell-based
Outline: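 Membranes from HEK-293 cells stably expressing human CB1, pelleted at 50,000g and taken up in Tris-HCl pH 7.4 with MgCl2, EGTA and NaCl. 10 µg protein with BSA, 20 µM GDP, 0.1 nM [35S]GTPγS and graded test concentrations, 90 min at 30 °C. 2 µM CP55,940 run as internal standard; basal without agonist, nonspecific with 10 µM GTPγS. Filtration, then scintillation counting.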

Cannabinoid receptor 2 = Cannabinoid receptor 2 (Homo sapiens, UniProt P34972); test: Displacement of [3H]CP55940 from human CB2 receptor expressed in CHO cells after 1 hr by liquid scintillation spectrophotometry; format: cell-based
Outline: (§1)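 Membranes (50 µg) from CHO cells stably expressing human CB2, cultured in DMEM/10% fetal calf serum. Incubated with 0.5 nM [3H]CP55,940 and test compound at 1 nM–10 µM with BSA (5 mg/mL), 1 h at 30 °C. Nonspecific binding defined with excess unlabelled CP55,940. GF/B filtration, then scintillation counting.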

Homo sapiens = species: Homo sapiens; test: Selectivity ratio of Ki for human CB1 receptor to Ki for human CB2 receptor
Cannabinoid receptor 1 [6] = molecular target: T1, Cannabinoid receptor 1; test: Displacement of [3H]CP55940 from human CB1 receptor expressed in HEK293 cells after 1 hr by liquid scintillation spectrophotometry; format: cell-based
Outline: as §1, with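 “HEK-293” for “CHO”, “CB1,” for “CB2,”, “FBS.” for “fetal calf serum.”, “µM in buffer” for “µM”, “Filtered through GF/B,” for “GF/B filtration,”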

Mus musculus [7] = test: Locomotor activity in Harlan ICR mouse assessed as inhibition of activity level at 66 umol/kg, iv from 5 to 15 mins by spontaneous locomotor activity test relative to vehicle treated control; format: functional
Outline: (§2)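 Male ICR mice, n = 6 per dose, single probe dose iv in emulphor–ethanol–saline 1:1:18. Photocell beam interruptions recorded over 10 min, at 5–15 min after dosing. Result given as % inhibition relative to the vehicle group.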

Mus musculus [8] = test: Induction of catalepsy in iv dosed Harlan ICR mouse at 40 mins measured for 5 mins by ring immobility test; format: functional
Mus musculus [9] = test: Locomotor activity in Harlan ICR mouse assessed as inhibition of activity level at 6.2 umol/kg, iv from 5 to 15 mins by spontaneous locomotor activity test relative to vehicle treated control; format: functional, organism-based
Outline: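 Spontaneous activity in male ICR mice (18–25 g) after one iv tail-vein probe dose in 1:1:18 emulphor–ethanol–saline. Photocell beam interruptions (16 beams per chamber) recorded over 10 min, 5–15 min after dosing. Reported as % inhibition relative to the vehicle group. n = 6 per dose.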

Mus musculus [10] = test: Hypothermic activity in Harlan ICR mouse assessed as change in rectal temperature at 74 umol/kg, iv at 30 mins; format: functional
Outline: (§3)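 Male ICR mice, n = 6 per dose. Single probe dose iv in emulphor–ethanol–saline 1:1:18. Rectal temperature taken with a thermistor probe at 25 mm depth before dosing and at 30 min. Result given as change from pre-injection value (°C).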

Mus musculus [11] = test: Antinociceptive activity in Harlan ICR mouse assessed as latency to heat-induced tail flicking at 74 umol/kg, iv at 20 mins relative to control; format: functional
Mus musculus [12] = test: Locomotor activity in Harlan ICR mouse assessed as inhibition of activity level at 74 umol/kg, iv from 5 to 15 mins by spontaneous locomotor activity test relative to vehicle treated control; format: functional; outline: as §2
Mus musculus [13] = test: Hypothermic activity in Harlan ICR mouse assessed as change in rectal temperature at 86 umol/kg, iv at 30 mins; format: functional, organism-based; outline: as §3
Mus musculus [14] = test: Locomotor activity in Harlan ICR mouse assessed as inhibition of activity level at 86 umol/kg, iv from 5 to 15 mins by spontaneous locomotor activity test relative to vehicle treated control; format: functional; outline: as §2
Mus musculus [15] = test: Antinociceptive activity in Harlan ICR mouse assessed as latency to heat-induced tail flicking at 86 umol/kg, iv at 20 mins relative to control; format: functional
Mus musculus [16] = test: Locomotor activity in Harlan ICR mouse assessed as inhibition of activity level at 77 umol/kg, iv from 5 to 15 mins by spontaneous locomotor activity test relative to vehicle treated control; format: functional; outline: as §2
Mus musculus [17] = test: Antinociceptive activity in Harlan ICR mouse assessed as latency to heat-induced tail flicking at 77 umol/kg, iv at 20 mins relative to control; format: functional
Mus musculus [18] = test: Induction of catalepsy in Harlan ICR mouse at 77 umol/kg, iv at 40 mins measured for 5 mins by ring immobility test; format: functional
Outline: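 Male ICR mice given a single iv probe dose in emulphor–ethanol–saline 1:1:18. At 40 min placed on a 5.5 cm ring raised 16 cm and observed for 5 min by blinded raters. Up to 5 escapes allowed; mice escaping before 2.5 min excluded. Immobility index = time motionless / 300 s × 100.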

Mus musculus [19] = test: Hypothermic activity in Harlan ICR mouse assessed as change in rectal temperature at 77 umol/kg, iv at 30 mins; format: functional; outline: as §3

Chain of Cannabinoid receptor 2 (P34972 whole entry): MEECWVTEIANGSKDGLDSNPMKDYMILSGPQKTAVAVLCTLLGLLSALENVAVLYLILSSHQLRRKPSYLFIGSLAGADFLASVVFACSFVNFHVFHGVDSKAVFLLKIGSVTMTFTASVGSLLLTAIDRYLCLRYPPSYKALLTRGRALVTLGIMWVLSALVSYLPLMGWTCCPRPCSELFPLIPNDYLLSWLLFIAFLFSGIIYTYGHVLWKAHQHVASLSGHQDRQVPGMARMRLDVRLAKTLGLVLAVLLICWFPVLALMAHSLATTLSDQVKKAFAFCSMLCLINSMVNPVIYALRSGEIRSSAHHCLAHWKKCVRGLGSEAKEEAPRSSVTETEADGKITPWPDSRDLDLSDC
T1 sequence (P21554 whole entry): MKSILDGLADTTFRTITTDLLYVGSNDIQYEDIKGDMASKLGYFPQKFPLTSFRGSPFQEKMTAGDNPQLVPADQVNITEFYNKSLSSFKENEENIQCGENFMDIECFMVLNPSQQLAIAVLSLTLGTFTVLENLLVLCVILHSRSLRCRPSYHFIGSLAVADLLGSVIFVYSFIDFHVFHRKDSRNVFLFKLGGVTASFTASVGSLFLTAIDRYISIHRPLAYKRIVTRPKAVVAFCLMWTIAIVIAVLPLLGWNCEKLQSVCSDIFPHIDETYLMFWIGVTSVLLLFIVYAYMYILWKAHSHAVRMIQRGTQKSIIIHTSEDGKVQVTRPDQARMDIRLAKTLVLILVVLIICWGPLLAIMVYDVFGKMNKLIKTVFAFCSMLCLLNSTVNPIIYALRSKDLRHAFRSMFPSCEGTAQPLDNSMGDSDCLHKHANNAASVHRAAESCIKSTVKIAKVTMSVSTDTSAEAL

Structure (SMILES): CCCn1c(C)c(C(=O)c2cccc3ccccc23)c2ccccc21
- ED50 (Mus musculus [1]): 18.7 µmol/kg
- ED50 (Mus musculus [2]): 87.2 µmol/kg
- ED50 (Mus musculus [3]): 84.7 µmol/kg
- ED50 (Mus musculus [4]): 99.1 µmol/kg

Structure (SMILES): C=C1CC[C@@H]2[C@@H](C1)c1ccc(C(C)(C)CCCCCC)cc1OC2(C)C
- Activity (Cannabinoid receptor 1 [5]): inactive

Structure (SMILES): CCCn1c(C)c(C(=O)c2cccc3cccc(I)c23)c2ccccc21
- Ki (Cannabinoid receptor 2): 536 nM
- Ratio Ki (Homo sapiens): 8
- Ki (Cannabinoid receptor 1 [6]): 4290 nM
- inhibition (Mus musculus [7]): inactive

Structure (SMILES): CCCCCn1c(C)c(C(=O)c2ccc(I)c3ccccc23)c2ccccc21
- ED50 (Mus musculus [1]): 1.1 µmol/kg
- Ki (Cannabinoid receptor 2): 2.1 nM
- ED50 (Mus musculus [8]): 2.5 µmol/kg
- Ratio Ki (Homo sapiens): 7
- ED50 (Mus musculus [3]): 2.5 µmol/kg
- Ki (Cannabinoid receptor 1 [6]): 14 nM
- ED50 (Mus musculus [4]): 2.6 µmol/kg

Structure (SMILES): CCCCCn1cc(C(=O)c2ccc(F)c3ccccc23)c2ccccc21
- ED50 (Mus musculus [1]): < 0.08 µmol/kg
- Ki (Cannabinoid receptor 2): 3.2 nM
- ED50 (Mus musculus [8]): 0.58 µmol/kg
- Ratio Ki (Homo sapiens): 2
- ED50 (Mus musculus [3]): 0.14 µmol/kg
- Ki (Cannabinoid receptor 1 [6]): 7.2 nM
- ED50 (Mus musculus [4]): < 0.08 µmol/kg

Structure (SMILES): CCCCCn1cc(C(=O)c2ccc(I)c3ccccc23)c2ccccc21
- ED50 (Mus musculus [1]): 0.3 µmol/kg
- Ki (Cannabinoid receptor 2): 1.3 nM
- ED50 (Mus musculus [8]): 0.38 µmol/kg
- Ratio Ki (Homo sapiens): 2
- ED50 (Mus musculus [3]): 0.45 µmol/kg
- Ki (Cannabinoid receptor 1 [6]): 2.5 nM
- ED50 (Mus musculus [4]): 0.19 µmol/kg

Structure (SMILES): CCCn1cc(C(=O)c2ccc(Cl)c3ccccc23)c2ccccc21
- Ki (Cannabinoid receptor 2): 44 nM
- Ratio Ki (Homo sapiens): 2
- Ki (Cannabinoid receptor 1 [6]): 93 nM

Structure (SMILES): CCCCCn1c(C)c(C(=O)c2cccc3cccc(I)c23)c2ccccc21
- Ki (Cannabinoid receptor 2): 13 nM
- Ratio Ki (Homo sapiens): 40
- Ki (Cannabinoid receptor 1 [6]): 522 nM
- inhibition (Mus musculus [9]): inactive

Structure (SMILES): Cc1c(C(=O)c2cccc3ccccc23)c2cccc3c2n1[C@H](CN1CCOCC1)CO3 [WIN-552122]
- ED50 (Mus musculus [1]): 0.23 µmol/kg
- ED50 (Mus musculus [3]): 0.94 µmol/kg

Structure (SMILES): CCCn1c(C)c(C(=O)c2cccc3cccc(Br)c23)c2ccccc21
- Activity (Mus musculus [10]): -2.3%
- Ki (Cannabinoid receptor 2): 278 nM
- Activity (Mus musculus [11]): 72%
- Ratio Ki (Homo sapiens): > 36
- Ki (Cannabinoid receptor 1 [6]): > 10000 nM
- inhibition in vivo at 74 µmol/kg (Mus musculus [12]): 49%

Structure (SMILES): CCCn1cc(C(=O)c2cccc3cccc(Cl)c23)c2ccccc21
- Activity (Mus musculus [13]): inactive
- Ki (Cannabinoid receptor 2): 134 nM
- Ratio Ki (Homo sapiens): 4.8
- inhibition in vivo at 86 µmol/kg (Mus musculus [14]): 68%
- Ki (Cannabinoid receptor 1 [6]): 642 nM
- Activity (Mus musculus [15]): 72%

Structure (SMILES): CCCCCn1c(C)c(C(=O)c2ccc(Cl)c3ccccc23)c2ccccc21
- inhibition in vivo at 77 µmol/kg (Mus musculus [16]): 94%
- Activity (Mus musculus [17]): 100%
- Ki (Cannabinoid receptor 2): 2.3 nM
- Activity (Mus musculus [18]): 88%
- Activity (Mus musculus [19]): -6.4%
- Ratio Ki (Homo sapiens): 4
- Ki (Cannabinoid receptor 1 [6]): 8.9 nM

Structure (SMILES): CCCCCn1cc(C(=O)c2cccc3cccc(Br)c23)c2ccccc21
- ED50 (Mus musculus [1]): 1.4 µmol/kg
- Ki (Cannabinoid receptor 2): 5.4 nM
- ED50 (Mus musculus [8]): 3.7 µmol/kg
- Ratio Ki (Homo sapiens): 4
- ED50 (Mus musculus [3]): 1.8 µmol/kg
- Ki (Cannabinoid receptor 1 [6]): 21 nM
- ED50 (Mus musculus [4]): 2.4 µmol/kg
